Data set [1] addresses T1, Peroxisome proliferator-activated receptor alpha (Homo sapiens, UniProt Q07869).
T1 sequence (Q07869 whole entry): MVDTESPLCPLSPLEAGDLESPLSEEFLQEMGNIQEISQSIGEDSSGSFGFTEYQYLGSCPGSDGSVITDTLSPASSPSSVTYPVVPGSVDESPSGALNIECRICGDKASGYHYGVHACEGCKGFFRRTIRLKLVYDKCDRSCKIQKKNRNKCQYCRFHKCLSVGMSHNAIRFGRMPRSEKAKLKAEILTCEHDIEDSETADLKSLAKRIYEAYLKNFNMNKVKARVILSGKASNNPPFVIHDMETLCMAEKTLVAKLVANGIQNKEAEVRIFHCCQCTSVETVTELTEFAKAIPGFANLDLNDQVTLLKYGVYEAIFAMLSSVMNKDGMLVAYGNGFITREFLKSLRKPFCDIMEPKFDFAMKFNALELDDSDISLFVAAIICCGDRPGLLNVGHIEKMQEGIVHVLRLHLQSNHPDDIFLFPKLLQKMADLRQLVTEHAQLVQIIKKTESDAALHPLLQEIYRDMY
The experiment in a line: Displacement of pan-PPAR fluormone from PPARalpha LBD by TR-FRET based LanthaScreen assay. (In general: TR-FRET usually uses a lanthanide donor and a delayed reading to cut background.)

The target of data set [2] is T2, Peroxisome proliferator-activated receptor gamma (Homo sapiens) (UniProt P37231).
T2 sequence (whole entry): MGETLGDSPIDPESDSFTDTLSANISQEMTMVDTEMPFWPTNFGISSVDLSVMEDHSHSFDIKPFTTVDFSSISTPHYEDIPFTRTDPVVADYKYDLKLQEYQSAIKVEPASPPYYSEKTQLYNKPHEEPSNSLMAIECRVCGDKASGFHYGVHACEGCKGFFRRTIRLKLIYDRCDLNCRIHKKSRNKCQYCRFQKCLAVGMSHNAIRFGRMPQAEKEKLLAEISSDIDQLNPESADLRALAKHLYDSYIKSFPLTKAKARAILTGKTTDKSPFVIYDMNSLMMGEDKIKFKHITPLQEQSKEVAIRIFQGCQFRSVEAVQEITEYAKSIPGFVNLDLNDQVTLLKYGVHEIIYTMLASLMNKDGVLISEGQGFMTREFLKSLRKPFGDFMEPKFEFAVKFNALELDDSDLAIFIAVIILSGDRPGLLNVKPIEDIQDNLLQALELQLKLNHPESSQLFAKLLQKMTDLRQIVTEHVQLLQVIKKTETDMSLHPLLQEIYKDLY
The experiment in a line: Displacement of pan-PPAR fluormone from PPARgamma LBD at >= 100 uM by TR-FRET based LanthaScreen assay.

A short description of data set [3]: Octanol-water partition coefficient, log P of the compound. The format is physicochemical.
Data set [4] concerns the target T2, Peroxisome proliferator-activated receptor gamma (Homo sapiens). Description: Binding affinity to PPARgamma LBD at >= 100 uM by fluorescence polarization based competitive binding assay. For orientation: In fluorescence polarisation assays a small probe gives low polarisation when free and higher when bound to something large.
Data set [5] addresses T3, Peroxisome proliferator-activated receptor alpha (Homo sapiens) (UniProt Q07869).
T3 sequence (whole entry): T1 sequence (Q07869 whole entry)
Description: Displacement of pan-PPAR fluormone from PPARalpha LBD at >= 100 uM by TR-FRET based LanthaScreen assay.

A further data set is filed under the species Homo sapiens. The experiment in a line: Selectivity ratio of EC50 for PPARalpha LBD to EC50 for PPARgamma LBD.
Data set [6] deals with T4, Peroxisome proliferator-activated receptor delta (Homo sapiens, UniProt Q03181).
T4 sequence (Q03181 whole entry): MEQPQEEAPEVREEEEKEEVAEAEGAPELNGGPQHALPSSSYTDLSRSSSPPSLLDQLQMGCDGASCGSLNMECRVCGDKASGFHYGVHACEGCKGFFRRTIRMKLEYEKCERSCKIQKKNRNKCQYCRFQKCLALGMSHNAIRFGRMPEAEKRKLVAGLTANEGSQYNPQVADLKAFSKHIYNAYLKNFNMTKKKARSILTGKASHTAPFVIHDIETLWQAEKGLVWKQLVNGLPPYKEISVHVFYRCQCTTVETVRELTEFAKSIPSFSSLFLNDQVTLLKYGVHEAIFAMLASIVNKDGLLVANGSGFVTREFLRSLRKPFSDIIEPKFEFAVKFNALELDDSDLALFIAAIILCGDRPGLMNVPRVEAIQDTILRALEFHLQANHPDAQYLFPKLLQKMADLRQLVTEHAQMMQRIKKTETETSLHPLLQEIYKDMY
The experiment in a line: Displacement of pan-PPAR fluormone from PPARdelta LBD by TR-FRET based LanthaScreen assay.

For data set [7], the target named is T2, Peroxisome proliferator-activated receptor gamma (Homo sapiens). Description: (§1) Agonist activity at PPARgamma LBD in human 293H DA cells after 16 hrs by TR-FRET activation reporter assay. The format is functional, cell-based. The essentials:
(§2)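 GeneBLAzer PPARγ 293H DA cells plated at 30 000 cells/well, exposed to compound (0.1 to 10 000 nM; 0.1% DMSO final) for approximately 16 h. LiveBLAzer-FRET B/G substrate loaded for 2 h, then fluorescence read at 460 and 530 nm. […] EC50 from sigmoidal varying-slope fit. Triplicates, at least two independent experiments.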

Data set [8] concerns the target T5, Peroxisome proliferator-activated receptor gamma (Homo sapiens, UniProt P37231).
T5 sequence (P37231 whole entry): T2 sequence (whole entry)
The data set is described as §1. The format is functional, cell-based. The essentials:
as §2

Data set [9] concerns the target T5, Peroxisome proliferator-activated receptor gamma. Description: Displacement of pan-PPAR fluormone from PPARgamma LBD by TR-FRET based LanthaScreen assay.
For data set [10], the target named is T2, Peroxisome proliferator-activated receptor gamma (Homo sapiens). The experiment in a line: Agonist activity at PPARgamma LBD in human 293H DA cells after 16 hrs by TR-FRET activation reporter assay relative to rosiglitazone. The class given is functional, cell-based. Summed up: as §2
Data set [11] addresses PPAR delta/gamma (Homo sapiens) (UniProt P37231+Q03181). Description: Selectivity ratio of EC50 for PPARdelta LBD to EC50 for PPARgamma LBD.
Data set [12] has as its target T5, Peroxisome proliferator-activated receptor gamma. The experiment in a line: Binding affinity to PPARgamma LBD by fluorescence polarization based competitive binding assay.

The term EC50 denotes the midpoint of the concentration-response curve. The term logP denotes a log measure of how a compound divides between an organic and an aqueous phase.

Activity calls are given as the source filed them. The rule behind the calls is not given here.

For the molecule `Cc1cc(SCc2sc(-c3ccc(C(F)(F)F)c(F)c3)nc2C)ccc1OCC(=O)O`, the concentration giving a half-maximal response (EC50) in data set [1] (read-out: EC50) amounted to 920 nM. Further, the inhibition result in [2] and in data set [4] was “inactive” each time. Further, the logP in data set [3] was 5.95.

Consider `CC(C)(Sc1ccc(CCN(CCCCC2CCCCC2)C(=O)NC2CCCCC2)cc1)C(=O)O` [GW7647], for which the inhibition entry in data set [2] and in [4] was “inactive” throughout. Besides, the logP in data set [3] was 8.02.

As to `CN(CCOc1ccc(CC2SC(=O)NC2=O)cc1)c1ccccn1` (stereo unspecified) [ROSIGLITAZONE], the inhibition result in data set [5] was “inactive”. In addition, the lipophilicity (logP) in data set [3] amounted to 2.62.

Turning to `O=C(Nn1cc([N+](=O)[O-])cn1)c1cccc(COc2ccc(Br)cc2)c1`, the Ratio EC50 in the data set listed under Homo sapiens came out at 2; in [11] it was 4. Also, the concentration giving a half-maximal response (EC50) in [1] (read-out: EC50) came to 11400 nM; in data set [6], 21000 nM; in data set [8], 682 nM; in data set [9] it was 5450 nM; in data set [12] it was 5450 nM. For the same molecule, in [7], the Activity entry is “Dose-dependent effect”. This molecule gave an Emax in data set [10] of 68.7%. Moreover, the logP in [3] turned out to be 3.71.

On to `O=C1NC(=S)NC(=O)C1=Cc1ccc(OCc2ccccc2)c(Cl)c1`, for which the EC50 entry was “Not Active” in data set [1], 467 nM in data set [8], 215 nM in data set [9] and 325 nM in data set [12]. The Activity result in [7] is “Dose-dependent effect”. In data set [10], this molecule showed an Emax of 91.6%. The molecule further gave a logP in [3] of 3.11.

Take `CN(CCOc1ccc(C[C@H](Nc2ccccc2C(=O)c2ccccc2)C(=O)O)cc1)c1ccccn1`: in data set [3], the lipophilicity (logP) worked out at 5.23.

Take `CCOC(=O)c1sc(N2C(=O)C(O)=C(C(=O)c3cccs3)C2c2ccc(C)o2)nc1C` (stereo unspecified): the EC50 in [6] turned out to be 26000 nM; in [8], 594 nM; in data set [9], 2400 nM; in data set [12], 2400 nM. Besides, the Activity entry in data set [7] is “Dose-dependent effect”. Further, the inhibition result in [5] was “inactive”. In addition, in [10], the Emax was 77.5%. In addition, in data set [3], the logP is 2.39. In data set [11], the Ratio EC50 worked out at 10.8.

The values above are taken from ChEMBL document CHEMBL2062388, “Integrated virtual screening for the identification of novel and selective peroxisome proliferator-activated receptor (PPAR) scaffolds” (J Med Chem, 2012).
